Compounds with a hit are over-represented: about 3.4% of the library has one in this group of screens.
Efa HMGR inh: blocks class II HMG-CoA reductase of Enterococcus faecalis | purified E. faecalis HMGR, NADPH absorbance 340 nm kinetic | inhibition, % at 10 µM | 190,000 compounds, 0.41% hits;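 active = inhibition above a set limit, the median over all tested compounds plus 3 SD, cut at about 9.5% in these data; inconclusive = no clear call, values can overlap the other calls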;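 also: enzyme runs in reverse so mevalonate oxidation gives rising NADPH absorbance; 0% = complete reaction with DMSO and 100% = background rate lacking mevalonate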
RanGTP-Impb inh: inhibitors of RanGTP-importin-beta interaction, primary screen, biochemical, FRET, CFP-Ran, YFP-importin-beta, homogeneous. cell-free CFP-Ran/YFP-importin-beta FRET ratio. inhibition, % (test concentration not listed). 300,000 compounds, 1.1% hits. AID 2216;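 active = more than half of the replicate wells show a fall in the fluorescence ratio signal beyond about 16%, limit read from the data, passing the limit was not always enough; inconclusive = exactly half of the replicate wells pass the set limit; inactive = fewer than half of replicates pass the limit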;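 also: 0% = DMSO wells and 100% = Ran loaded with GDP instead of GTP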
PHOSPHO1 inh: blocks human PHOSPHO1 phosphatase activity; Q8TCT1; recombinant PHOSPHO1, absorbance phosphatase assay; inhibition, % at 13.3 µM; 290,000 compounds, 1.1% hits; in the data active = inhibition above about 60%
Target sequence (Q8TCT1 whole entry, looked up): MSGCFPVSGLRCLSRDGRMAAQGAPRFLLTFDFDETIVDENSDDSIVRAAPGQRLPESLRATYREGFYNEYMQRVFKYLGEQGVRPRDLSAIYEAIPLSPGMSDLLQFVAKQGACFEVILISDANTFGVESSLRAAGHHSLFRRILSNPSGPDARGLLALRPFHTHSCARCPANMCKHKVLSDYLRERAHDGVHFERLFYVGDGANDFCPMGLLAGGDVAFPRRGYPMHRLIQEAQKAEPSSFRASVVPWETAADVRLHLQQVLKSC
Wee1 degr inh: inhibitors of human Wee1 degradation | 220,000 compounds, 1.2% hits | reporter increase, % at 5 µM | P30291 | AID 1321 | HeLa Luc-Wee1K328M stability, luciferase luminescence; 100% = proteasome inhibitor MG132 effect;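 active = activation above the mean of all tested compounds plus 3 SD, set per screening run, cut at about 8.8% in these data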;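 also: cells exposed to compound for 20 h before luminescence read; 0% = DMSO alone and 100% = MG132 at 30 µM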
Runt-CBFb FRET: inhibitors of human RUNX1 Runt domain binding to CBFb. Q01196+Q13951. Cerulean-Runt/Venus-CBFb FRET ratio 530/480, 1 h. inhibition, % at 20 µM. 220,000 compounds, 0.46% hits. AID 1496;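 active = inhibition over about 50% at 20 µM in the single-dose screen, limit read from the data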;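 also: 0% = DMSO wells and 100% = excess unlabeled CBFb competitor control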
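Schedule: protein complex preformed 1 h, compound exposure 1 h, room temperature, dark; test system: Cerulean-labeled Runt domain protein; amount: 100 nM per protein; buffer or medium: Tris 50 mM pH 7.5, KCl, K2SO4, 0.01% BSA; read-out: loss of energy transfer signal; detection: FRET fluorescence; controls: 5 µM unlabeled CBFb as full-inhibition high control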
Runt-SMMHC FRET: Runt domain-CBFb-SMMHC interaction inhibition. inhibition, % at 20 µM. Q01196+Q13951. AID 1434. Cerulean-Runt/Venus-CBFb-SMMHC FRET ratio 530/480, 1 h. 220,000 compounds, 0.74% hits;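 active = mean inhibition across duplicate retests at 20 µM reaching about 50%, limit read from the data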;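 also: 0% = DMSO wells and 100% = wells with excess untagged CBFb-SMMHC; inhibitors lower the FRET ratio by blocking Runt binding to CBFb-SMMHC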
Wee1 degr conf: human Wee1 degradation inhibition, confirmation; shares compounds with Wee1 degr inh; HeLa Luc-Wee1K328M degradation, luminescence; vehicle 0%, proteasome-blocked wells 100%; activation, % at 5 µM; 1,100 compounds, 4% hits; AID 1410; in the data active = activation above about 8.9%
* hit, by the source's call; ? = inconclusive; nt = no result shown.

SMILES	Efa HMGR inh	RanGTP-Impb inh	PHOSPHO1 inh	Wee1 degr inh	Runt-CBFb FRET	Runt-SMMHC FRET	Wee1 degr conf
Cc1ccc(C(=O)N/C(=C\c2cccs2)C(=O)NCCCN2CCOCC2)cc1	nt	-5	31	nt	nt	nt	nt
COc1ccccc1N1CCN(S(=O)(=O)CCNC(=O)C2CCCCC2)CC1	nt	3	nt	nt	nt	nt	nt
Nc1nc2c(ncn2CCC(CO)CO)c(=O)[nH]1	nt	1	nt	nt	nt	nt	nt
O=C(COC(=O)Cn1cnc2ccccc21)Nc1cccc(S(=O)(=O)N2CCOCC2)c1	-3	-3	2	2	-1	3	nt
O=C(/C=N\O)NCCCNCc1ccccc1	-3	3	-11	16*	1	-2	1
CC(C)OCCCNC(=O)Nc1cccc2ccccc12	14*	2	45	13*	2	-4	0
COC(=O)c1ccc(C2C(C#N)=C(N)Oc3cc(O)ccc32)cc1 (centres undefined)	nt	-23	29	nt	nt	nt	nt
COc1ccc(C(C)NC(=O)CC23CC4CC(CC(C4)C2)C3)cc1 (centres undefined)	nt	2	8	nt	nt	nt	nt
CCn1c(=O)c2cc(C(=O)N3CCN(C)CC3)sc2c2ccccc21	-6	4	10	8	-2	4	nt
Cc1cc(C)n2nc(-c3ccc(F)cc3)nc2n1	-5	-5	9	16*	-3	1	2
O=C(CSc1nc2nn(-c3ccccc3)c(=O)c-2c2n1CCCCC2)NCCCc1ccccc1	-1	1	17	18*	-10	-3	2
CC(=O)CCc1ccc(OCCCOc2cccc3cccnc23)cc1	nt	1	45	nt	nt	nt	nt
CCN(CC)C(=O)CSCc1cnn(-c2ccccc2)c1-n1cccc1	-8	-1	18	16*	4	-2	1
Cc1ccc(Nc2cc(C)nn2-c2nc(C)cc(=O)[nH]2)cc1	-6	3	28	129*	nt	-4	123*
CCCC(=O)OC/C(O)=C(\C#N)c1nc2ccccc2[nH]1	3	4	4	2	2	10	nt
NC(=O)C1=C[C@H](c2ccc(Br)cc2)C[C@H](OCc2ccc(CO)cc2)O1	-2	0	18	11*	-1	1	0
CC(C)CNC(=S)NNC(=O)CC(C)O (centres undefined)	-7	-1	61*	11*	-1	-41	1
CCC1(C)Cc2c(C#N)c(N)n(-c3ccccc3)c(=S)c2CO1 (centres undefined)	-1	-9	24	-2	8	11	nt
CCN(CC)c1ccc(/C=N/NC(=O)c2ccco2)cc1	-4	3	-4	20*	0	-8	13*
O=C(CN1CCN(Cc2ccccc2)CC1)N/N=C/c1ccccc1F	nt	1	4	-1	-1	-7	nt
O=C(Nc1ccc(CN2CCS(=O)(=O)CC2)cc1)c1ccc(Cl)cc1	nt	0	37	11*	-1	-2	0
O=c1oc2c(CN3CCCCC3)c(O)ccc2c2c1CCCC2	3	9	-3	0	23	50	nt
O=C(Nc1ccccc1N1CCOCC1)c1cccc2c(Br)cccc12	nt	0	27	nt	nt	nt	nt
CCn1c(CSc2nc(C)cc(C)n2)nnc1SCC(=O)N1CCCc2ccccc21	4	1	-46	14*	1	1	1
Cc1ccccc1-n1nnnc1SCC(=O)N(C)C1CCS(=O)(=O)C1 (centres undefined)	-5	4	-4	-1	1	-4	nt
O=C(NCCCn1ccnc1)/C(=C\c1cccnc1)NC(=O)c1ccccc1F	-5	-1	49	21*	-2	-1	-2
NC(=O)COc1ccc2oc(-c3ccccc3)cc(=O)c2c1	3	0	-14	14*	-1	1	4
COc1ccc(NC(=O)Nc2ccccc2SC)cc1	0	4	6	11*	2	1	2
Cc1cccc(C(=O)NC2=NCCS2)c1	1	4	34	33*	2	2	1

From PubChem BioAssay
